Organism: Mus musculus
Experiment: Inhibition constant for influx competition with [6-3H]thymidine in mouse erythrocytes
Format: functional
Outline: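 Freshly harvested mouse erythrocytes were exposed to various concentrations of test nucleoside and [6-3H]thymidine, and zero-trans thymidine influx was measured. Extracellular [6-3H]thymidine was measured over time by liquid scintillation counting of aliquots. The Ki for competition at the nucleoside transporter was derived by previously described methods.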

Ki [µM]	Structure (SMILES)
140	O=c1[nH]c(=O)n([C@H]2C[C@H](O)[C@@H](CO)O2)cc1Br [BROXURIDINE]
210	O=c1[nH]c(=O)n([C@H]2C[C@H](O)[C@@H](CO)O2)cc1I [IDOXURIDINE]
130	O=c1ccn([C@H]2C[C@H](O)[C@@H](CO)O2)c(=O)[nH]1 [DEOXYURIDINE]
120	O=c1ccn([C@@H]2O[C@H](CO)[C@@H](O)[C@H]2F)c(=O)[nH]1

Structure (SMILES)	Ki [µM]
Cc1cn([C@H]2C[C@H](O)[C@@H](CO)O2)c(=O)[nH]c1=O [DOXRIBTIMINE]	80

The compounds below were run on Nucleic Acid (assay: Incorporation of compound into DNA of human and mammalian cells, by replacing thymidine).
Format: functional

Structure (SMILES)	Replacement [%]
O=c1[nH]c(=O)n([C@H]2C[C@H](O)[C@@H](CO)O2)cc1Br [BROXURIDINE]	43

Source: ChEMBL document CHEMBL1124493, “Synthesis and tumor uptake of 5-82Br- and 5-131I-labeled 5-halo-1-(2-fluoro-2-deoxy-beta-D-ribofuranosyl)uracils” (J Med Chem, 1989)
